Series [1] deals with Rattus norvegicus. As to the kind of experiment: Antiinflammatory activity in sc dosed Albino rat assessed as protection against carrageenan-induced paw edema measured 4 hrs after carrageenan challenge. The format is functional. The gist of the method: (§1)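 Rats randomized into groups of six. Edema induced by subplantar injection of 50 µL 2% carrageenan in 0.9% saline. Compounds in DMSO given sc at 5, 10, 15, 20 and 25 µmol/kg, 1 h before carrageenan; controls got DMSO. Paw volume read by water plethysmometer immediately and 4 h after carrageenan. Protection = (Vc − Vd)/Vc × 100. ED50 taken from dose-response curves at 4 h. Means ± SEM.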
In general terms: In the carrageenan paw model, swelling and tenderness develop within hours.

The subject of series [2] is Rattus norvegicus. As to the kind of experiment: Toxicity in Albino rat assessed as gastric-ulcerogenic effect at 30 uM/kg, po twice daily for 3 days. Conditions: in vivo, 72 h, 30 µM/kg per day. The format is organism-based. The gist of the method:
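Male albino rats (100–120 g), six per group, fasted 12 h with water ad libitum. Compounds given orally in two equal doses at 0 and 12 h for three successive days, 30 µM/kg per day; controls received 1% gum acacia orally. Rats killed with diethyl ether 6 h after the last dose and stomachs removed. Lesion severity scored on an arbitrary scale as ulcer index; % ulceration = ulcer-bearing animals/total × 100.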

Series [3] concerns Rattus norvegicus. As to the kind of experiment: Antiinflammatory activity in sc dosed Albino rat assessed as protection against carrageenan-induced paw edema measured 4 hrs after carrageenan challenge relative to indomethacin. The class given is functional.
For series [4], the system named is Rattus norvegicus. Description: Antiinflammatory activity against carrageenan-induced paw edema in sc dosed Albino rat assessed as inhibition of paw edema volume measured 4 hrs after carrageenan challenge. The format is functional. The gist of the method: as §1

Drawing on ChEMBL document CHEMBL1150290, “Novel anti-inflammatory agents based on pyridazinone scaffold; design, synthesis and in vivo activity” (Bioorg Med Chem, 2008), this text covers Activity and ED50 for eleven compounds.

Each structure is given as a SMILES string.

The term ED50 denotes the midpoint of the dose-response relation. As for `O=C1CCC(CCc2ccc(-c3ccccc3)cc2)=NN1`, the Activity with Rattus norvegicus [1] is 58.16%; in the series on Rattus norvegicus [2] it was 10%; in the series with Rattus norvegicus [3], 78.17. Besides, the ED50 in the series on Rattus norvegicus [4] amounted to 18.7 µmol/kg.
`O=C1CCC(CCc2ccc3c(c2)OCCO3)=NN1`: the Activity in the series on Rattus norvegicus [1] came to 61.22%; with Rattus norvegicus [2], 0%; in the series with Rattus norvegicus [3] it was 82.28. Moreover, the ED50 in the series with Rattus norvegicus [4] worked out at 17 µmol/kg.
As to `CN1N=C(/C=C/c2ccc(-c3ccccc3)cc2)CCC1=O`, in the series on Rattus norvegicus [2], the Activity stood at 20%. For the same compound, in the series with Rattus norvegicus [4], the ED50 is 32.4 µmol/kg.
As to `CN1N=C(/C=C/c2ccc3c(c2)OCO3)CCC1=O`, the Activity in the series on Rattus norvegicus [2] is recorded as 10%. Further, the ED50 in the series on Rattus norvegicus [4] was 34.3 µmol/kg.
On the same counts, the results for `CN1N=C(CCc2ccc(-c3ccccc3)cc2)CCC1=O` are 0% and 22.3 µmol/kg.
In the case of `O=C1CCC(/C=C/c2ccc3c(c2)OCCO3)=NN1`, the Activity in the series with Rattus norvegicus [2] amounted to 0%. The ED50 in the series with Rattus norvegicus [4] amounted to 27 µmol/kg.
For `Cc1ccc(-c2cc(C(F)(F)F)nn2-c2ccc(S(N)(=O)=O)cc2)cc1` [CELECOXIB], the Activity in the series with Rattus norvegicus [1] is 77.5%; with Rattus norvegicus [2], 0%; in the series on Rattus norvegicus [3] it was 104.23. Also, in the series with Rattus norvegicus [4], the ED50 amounted to 16.7 µmol/kg.
Turning to `O=C1CCC(/C=C/c2ccc(-c3ccccc3)cc2)=NN1c1ccccc1`, in the series with Rattus norvegicus [2], the Activity is listed as 10%. Further, the ED50 in the series on Rattus norvegicus [4] is 38.6 µmol/kg.
On to `COc1ccc2c(c1)c(CC(=O)O)c(C)n2C(=O)c1ccc(Cl)cc1` [INDOMETHACIN], for which the Activity in the series on Rattus norvegicus [1] is recorded as 74.4%; in the series with Rattus norvegicus [2] it was 100%. Moreover, the ED50 in the series on Rattus norvegicus [4] stood at 9.7 µmol/kg.
With `O=C1CCC(/C=C/c2ccc(Oc3ccccc3)cc2)=NN1`, the Activity in the series with Rattus norvegicus [2] stood at 0%. Also, in the series with Rattus norvegicus [4], the median effective dose (ED50) is 28.8 µmol/kg.
On the same counts, the results for `O=C1CCC(/C=C/c2ccc(-c3ccccc3)cc2)=NN1` are 10% and 24.6 µmol/kg.
